Calls of active or inactive are those of the source. The calls are words filed in the database; no cut-off is given here.
Key:
[1] = target: T1, Histone deacetylase 2 (Homo sapiens, UniProt Q92769); assay: Competitive binding affinity to HDAC2 in human CD34positive cell-derived erythroid progenitor cells in presence of largazole thiol by tetrazine-PEG4-biotin-based SDS-PAGE/immunoblot analysis
Method in brief: (§1)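 Mobilized peripheral blood CD34+ cells were expanded 7 days with CC100 cytokines, then 4 days in erythroid medium (SCF, IL-3, EPO, dexamethasone, β-estradiol). Cells got DMSO or 1–100 nM inhibitor (37 °C, 2 h or 24 h), then 3 μM TCO largazole thiol for 10 min. Lysates were clicked with 50 μM tetrazine-PEG4-biotin, pulled down on streptavidin and immunoblotted for HDAC1/2. Occupancy versus vehicle gave OC50 by sigmoidal fit.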

[2] = target: Histone deacetylase 3 (Homo sapiens) (UniProt O15379); assay: Binding affinity to HDAC3 in human CD34positive cell-derived erythroid progenitor cells by tetrazine-PEG4-biotin-based SDS-PAGE/immunoblot analysis
Chain of Histone deacetylase 3 (Homo sapiens) (O15379 whole entry): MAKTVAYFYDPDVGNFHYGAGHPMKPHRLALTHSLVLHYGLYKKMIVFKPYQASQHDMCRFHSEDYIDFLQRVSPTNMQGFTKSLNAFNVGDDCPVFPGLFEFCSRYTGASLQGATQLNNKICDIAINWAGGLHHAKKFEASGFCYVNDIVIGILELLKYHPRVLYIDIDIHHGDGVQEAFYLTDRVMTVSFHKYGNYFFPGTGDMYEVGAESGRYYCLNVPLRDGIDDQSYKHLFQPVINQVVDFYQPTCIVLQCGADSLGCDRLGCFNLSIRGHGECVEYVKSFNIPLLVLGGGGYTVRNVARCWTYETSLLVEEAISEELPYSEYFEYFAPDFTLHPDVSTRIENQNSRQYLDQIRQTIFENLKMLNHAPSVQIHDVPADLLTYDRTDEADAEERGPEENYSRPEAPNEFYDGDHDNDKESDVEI

[3] = target: T1, Histone deacetylase 2; assay: Inhibition of C-terminal FLAG or His-tagged full length recombinant human HDAC2 expressed in baculovirus infected Sf9 insect cells using HDAC substrate 3 after 30 mins by fluorescence assay
Method in brief: (§2)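 Fluorogenic deacetylation was run at 37 °C for 30 min in HEPES pH 7.5 buffer with NaCl, KCl, Tween 20, TCEP and BSA. Enzyme and substrate were: HDAC1 10 ng, HDAC2 5 ng or HDAC3 2 ng with 10 µM substrate 3; HDAC8 10 ng with 2 µM class 2a substrate 1. Compound ran at 0.001–10000 nM. Developer was added for 20 min at RT and fluorescence read at Ex360/Em460.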

[4] = Apparent permeability of the compound; format: ADME; details: not told
[5] = target: T2, Histone deacetylase 1 (Homo sapiens, UniProt Q13547); assay: Competitive binding affinity to HDAC1 in human CD34positive cell-derived erythroid progenitor cells in presence of largazole thiol by tetrazine-PEG4-biotin-based SDS-PAGE/immunoblot analysis; method in brief: as §1
T2 sequence (Q13547 whole entry): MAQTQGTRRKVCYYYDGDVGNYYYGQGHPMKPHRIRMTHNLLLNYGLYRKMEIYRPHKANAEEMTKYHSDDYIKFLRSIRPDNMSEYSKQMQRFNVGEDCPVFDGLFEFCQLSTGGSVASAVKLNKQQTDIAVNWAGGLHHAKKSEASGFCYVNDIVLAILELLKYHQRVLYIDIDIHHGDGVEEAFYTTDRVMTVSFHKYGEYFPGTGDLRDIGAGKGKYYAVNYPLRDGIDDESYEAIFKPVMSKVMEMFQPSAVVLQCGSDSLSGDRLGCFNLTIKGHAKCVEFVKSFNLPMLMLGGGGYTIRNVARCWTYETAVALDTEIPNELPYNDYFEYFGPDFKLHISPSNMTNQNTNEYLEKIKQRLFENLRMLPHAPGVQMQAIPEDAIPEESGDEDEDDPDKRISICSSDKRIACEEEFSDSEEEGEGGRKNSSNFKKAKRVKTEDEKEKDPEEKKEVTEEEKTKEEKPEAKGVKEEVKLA

[6] = target: T1, Histone deacetylase 2; assay: Binding affinity to HDAC2 in human CD34positive cell-derived erythroid progenitor cells up to 3 uM by tetrazine-PEG4-biotin-based SDS-PAGE/immunoblot analysis
[7] = target: T3, Histone deacetylase 8 (Homo sapiens, UniProt Q9BY41); assay: Inhibition of C-terminal His-tagged full length recombinant human HDAC8 expressed in baculovirus infected Sf9 insect cells using HDAC class 2a substrate 1 after 30 mins by fluorescence assay; method in brief: as §2
T3 sequence (Q9BY41 whole entry): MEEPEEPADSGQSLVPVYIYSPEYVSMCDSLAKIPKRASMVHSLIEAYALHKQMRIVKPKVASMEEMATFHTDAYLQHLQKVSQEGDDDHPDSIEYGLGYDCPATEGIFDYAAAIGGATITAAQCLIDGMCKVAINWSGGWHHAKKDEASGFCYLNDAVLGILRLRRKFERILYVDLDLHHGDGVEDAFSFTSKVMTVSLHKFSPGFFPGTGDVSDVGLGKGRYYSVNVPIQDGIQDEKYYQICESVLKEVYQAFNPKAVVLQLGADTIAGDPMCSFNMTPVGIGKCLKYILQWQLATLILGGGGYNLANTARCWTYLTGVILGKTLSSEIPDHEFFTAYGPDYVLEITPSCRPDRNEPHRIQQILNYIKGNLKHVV

[8] = target: T1, Histone deacetylase 2; assay: Binding affinity to HDAC2 in human CD34positive cell-derived erythroid progenitor cells measured up to 120 mins by tetrazine-PEG4-biotin-based SDS-PAGE/immunoblot analysis
[9] = target: T2, Histone deacetylase 1; assay: Inhibition of C-terminal FLAG/His-tagged full length recombinant human HDAC1 expressed in baculovirus infected Sf9 insect cells using HDAC substrate 3 after 30 mins by fluorescence assay; method in brief: as §2
[10] = target: Histone deacetylase 3/Nuclear receptor corepressor 2 (HDAC3/NCoR2) (Homo sapiens, UniProt O15379); assay: Inhibition of C-terminal His-tagged full length recombinant human HDAC3/N-terminal GST-tagged NCOR2 (395 to 489 residues) expressed in baculovirus infected Sf9 insect cells using HDAC substrate 3 after 30 mins by fluorescence assay; method in brief: as §2
Chain of Histone deacetylase 3/Nuclear receptor corepressor 2 (HDAC3/NCoR2) (O15379 whole entry, the tested form may be a part): as the sequence (O15379 whole entry) above
Chain of Histone deacetylase 3/Nuclear receptor corepressor 2 (HDAC3/NCoR2) (Q9Y618 whole entry, further chain, the tested form may be a part): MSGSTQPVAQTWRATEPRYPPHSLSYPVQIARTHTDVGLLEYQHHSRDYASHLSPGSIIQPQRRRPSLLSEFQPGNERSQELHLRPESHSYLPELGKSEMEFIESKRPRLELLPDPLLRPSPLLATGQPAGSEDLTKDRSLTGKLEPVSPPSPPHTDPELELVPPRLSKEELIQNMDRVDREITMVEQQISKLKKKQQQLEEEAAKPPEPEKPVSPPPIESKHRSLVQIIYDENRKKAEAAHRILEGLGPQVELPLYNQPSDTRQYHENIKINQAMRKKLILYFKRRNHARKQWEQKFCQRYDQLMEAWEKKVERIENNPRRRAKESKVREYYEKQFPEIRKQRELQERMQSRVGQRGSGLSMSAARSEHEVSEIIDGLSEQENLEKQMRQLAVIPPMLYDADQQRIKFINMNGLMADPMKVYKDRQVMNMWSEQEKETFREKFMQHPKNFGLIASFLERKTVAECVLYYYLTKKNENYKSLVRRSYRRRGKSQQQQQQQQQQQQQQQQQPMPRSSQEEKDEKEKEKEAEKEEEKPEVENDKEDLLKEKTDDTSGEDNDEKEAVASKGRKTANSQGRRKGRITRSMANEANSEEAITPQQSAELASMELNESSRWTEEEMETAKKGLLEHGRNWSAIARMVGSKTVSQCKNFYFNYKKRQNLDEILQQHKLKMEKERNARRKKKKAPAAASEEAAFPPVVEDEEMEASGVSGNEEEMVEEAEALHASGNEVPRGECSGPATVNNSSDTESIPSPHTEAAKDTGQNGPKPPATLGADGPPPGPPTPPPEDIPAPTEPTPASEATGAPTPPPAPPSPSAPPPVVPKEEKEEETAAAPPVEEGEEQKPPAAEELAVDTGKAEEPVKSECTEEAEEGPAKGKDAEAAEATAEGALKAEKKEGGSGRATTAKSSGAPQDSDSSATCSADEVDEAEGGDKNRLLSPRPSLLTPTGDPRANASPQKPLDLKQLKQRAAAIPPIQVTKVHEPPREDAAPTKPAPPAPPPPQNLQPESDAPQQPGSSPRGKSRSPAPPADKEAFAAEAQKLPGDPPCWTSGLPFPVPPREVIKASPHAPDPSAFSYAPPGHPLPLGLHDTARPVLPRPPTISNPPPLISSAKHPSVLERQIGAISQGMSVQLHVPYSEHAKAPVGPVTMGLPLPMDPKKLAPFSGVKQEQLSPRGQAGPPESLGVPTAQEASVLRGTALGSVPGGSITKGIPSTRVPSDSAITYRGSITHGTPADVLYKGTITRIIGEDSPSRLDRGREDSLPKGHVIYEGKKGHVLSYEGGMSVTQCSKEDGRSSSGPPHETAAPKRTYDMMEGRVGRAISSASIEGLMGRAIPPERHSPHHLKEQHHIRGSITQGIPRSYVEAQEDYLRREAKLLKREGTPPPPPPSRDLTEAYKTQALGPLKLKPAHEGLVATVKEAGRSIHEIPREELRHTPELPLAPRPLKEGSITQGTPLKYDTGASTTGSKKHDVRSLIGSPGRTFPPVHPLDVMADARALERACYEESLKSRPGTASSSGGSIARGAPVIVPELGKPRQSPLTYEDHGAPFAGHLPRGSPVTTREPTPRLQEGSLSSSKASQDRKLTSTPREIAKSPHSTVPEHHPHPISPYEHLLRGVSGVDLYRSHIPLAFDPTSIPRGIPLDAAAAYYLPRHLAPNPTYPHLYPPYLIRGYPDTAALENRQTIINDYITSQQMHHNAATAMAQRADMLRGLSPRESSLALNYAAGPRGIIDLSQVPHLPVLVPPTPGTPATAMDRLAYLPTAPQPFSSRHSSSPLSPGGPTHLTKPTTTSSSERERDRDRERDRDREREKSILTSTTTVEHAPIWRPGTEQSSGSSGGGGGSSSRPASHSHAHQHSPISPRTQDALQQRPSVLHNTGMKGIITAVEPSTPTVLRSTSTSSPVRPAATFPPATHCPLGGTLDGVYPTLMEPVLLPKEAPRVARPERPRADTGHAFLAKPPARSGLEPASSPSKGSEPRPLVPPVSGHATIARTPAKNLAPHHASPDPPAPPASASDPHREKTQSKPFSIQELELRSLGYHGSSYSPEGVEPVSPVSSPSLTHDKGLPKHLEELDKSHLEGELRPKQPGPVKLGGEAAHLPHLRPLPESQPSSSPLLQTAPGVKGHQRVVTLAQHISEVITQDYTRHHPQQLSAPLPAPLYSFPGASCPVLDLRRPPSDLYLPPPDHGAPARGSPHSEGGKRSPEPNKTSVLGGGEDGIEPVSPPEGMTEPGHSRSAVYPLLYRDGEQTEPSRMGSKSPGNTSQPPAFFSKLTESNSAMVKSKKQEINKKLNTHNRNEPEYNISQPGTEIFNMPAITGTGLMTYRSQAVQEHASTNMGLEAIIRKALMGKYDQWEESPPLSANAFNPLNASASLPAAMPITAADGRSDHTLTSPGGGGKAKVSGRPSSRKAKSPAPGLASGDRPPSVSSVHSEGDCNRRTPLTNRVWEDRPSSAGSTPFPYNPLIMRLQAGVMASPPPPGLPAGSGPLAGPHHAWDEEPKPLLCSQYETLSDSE

[11] = target: T2, Histone deacetylase 1; assay: Binding affinity to HDAC1 in human CD34positive cell-derived erythroid progenitor cells measured up to 120 mins by tetrazine-PEG4-biotin-based SDS-PAGE/immunoblot analysis
[12] = target: T2, Histone deacetylase 1; assay: Binding affinity to HDAC1 in human CD34positive cell-derived erythroid progenitor cells up to 3 uM by tetrazine-PEG4-biotin-based SDS-PAGE/immunoblot analysis
[13] = target: T1, Histone deacetylase 2

T1 sequence (Q92769 whole entry): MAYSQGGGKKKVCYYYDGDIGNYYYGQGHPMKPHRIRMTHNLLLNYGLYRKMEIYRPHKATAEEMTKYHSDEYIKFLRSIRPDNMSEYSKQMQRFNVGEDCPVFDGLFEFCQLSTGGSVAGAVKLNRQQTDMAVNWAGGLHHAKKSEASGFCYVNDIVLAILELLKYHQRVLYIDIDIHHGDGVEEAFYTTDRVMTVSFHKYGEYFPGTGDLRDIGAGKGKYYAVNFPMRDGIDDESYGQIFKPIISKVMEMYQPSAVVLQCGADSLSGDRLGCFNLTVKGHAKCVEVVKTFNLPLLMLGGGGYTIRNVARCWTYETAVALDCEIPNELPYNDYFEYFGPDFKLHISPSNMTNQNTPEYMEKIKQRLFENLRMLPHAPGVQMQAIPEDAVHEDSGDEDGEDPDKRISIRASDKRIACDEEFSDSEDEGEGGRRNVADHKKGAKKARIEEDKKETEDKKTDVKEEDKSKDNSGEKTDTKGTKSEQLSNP

Activity [1]	Activity [2]	IC50 [3]	Papp [4]	Activity [5]	Activity [6]	IC50 [7]	Activity [8]	IC50 [9]	IC50 [10]	Activity [11]	Activity [12]	Occ50 [13]	SMILES
Active	inactive	6.6 nM	3.23 ×10⁻⁶ cm/s	Active	Active	1110 nM	Active	1.9 nM	1.1 nM	Active	Active		C[C@@]12CSC(=N1)c1csc(n1)CNC(=O)C[C@@H](/C=C/CCS)OC(=O)[C@H](CCCCNC(=O)O[C@@H]1CC/C=C/CCC1)NC2=O
												3 nM	O=C(/C=C/c1ccc(CN(CCO)CCc2c[nH]c3ccccc23)cc1)NO
